Tn7 DDE FP: inhibitors of Tn7 peptide binding to fibrin DD(E), primary screen, biochemical, fluorescence polarization, human fibrin, Tn7 probe. Fibrinogen beta chain (Homo sapiens), P02675. FP displacement of FITC-Tn7 peptide from fibrin DD(E); 0% = median of compound wells per plate. inhibition, % at 8.3 µM. 370,000 compounds, 0.13% hits;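 active means inhibition above the mean of compounds falling within the control limits plus 3 SD of them, cut at about 14% in these data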;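 further: 0% = plate median of compound wells and 100% = 10 µM Aha-Tn7 peptide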
Target sequence (P02675 whole entry, looked up): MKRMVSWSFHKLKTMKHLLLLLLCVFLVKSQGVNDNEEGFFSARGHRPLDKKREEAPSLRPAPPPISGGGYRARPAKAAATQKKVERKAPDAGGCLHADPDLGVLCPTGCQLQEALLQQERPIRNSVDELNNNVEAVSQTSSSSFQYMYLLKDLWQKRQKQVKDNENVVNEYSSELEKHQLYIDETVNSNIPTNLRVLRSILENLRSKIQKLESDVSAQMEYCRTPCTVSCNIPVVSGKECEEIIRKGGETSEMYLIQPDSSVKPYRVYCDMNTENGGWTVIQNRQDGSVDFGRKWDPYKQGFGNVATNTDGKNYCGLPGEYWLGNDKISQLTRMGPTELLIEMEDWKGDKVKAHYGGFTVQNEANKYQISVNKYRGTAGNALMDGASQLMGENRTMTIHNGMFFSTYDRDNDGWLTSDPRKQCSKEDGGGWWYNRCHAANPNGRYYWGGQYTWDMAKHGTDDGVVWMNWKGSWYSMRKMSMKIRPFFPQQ
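Assay system: Human fibrin DD(E) protein | Medium: Tris buffer with calcium and detergent, pH 7.8 | Reagent: 0.1 µM fluorescent Tn7 | Compound dosing: Single point at 8.3 µM | Times: 10 min preincubation, 3 h with tracer, room temperature | Detection: Fluorescence polarization of the labelled Tn7 tracer | Controls: Aha-Tn7 high control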
ADAM17 inh: ADAM17 inhibitors, primary screen, biochemical, QFRET. Disintegrin and metalloproteinase domain-containing protein 17 (Homo sapiens), P78536. recombinant ADAM17, EDANS/DABCYL FRET peptide cleavage. AID 720648, 2013. inhibition, % at 6.95 µM. 370,000 compounds, 0.83% hits;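 active means inhibition above the mean of compounds lying between control limits plus 3 SD, set per campaign, cut at about 8.5% in these data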;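 further: 0% = DMSO-only wells as the low control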
ADAM10 inh: human ADAM10 inhibitors, primary screen, biochemical, QFRET, HTS; Disintegrin and metalloproteinase domain-containing protein 10 (Homo sapiens), O14672; recombinant ADAM10, EDANS/DABCYL FRET peptide cleavage, 3 h; 370,000 compounds, 0.62% hits; inhibition, % at 7 µM;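 active means inhibition above a per-campaign cutoff equal to the mean of compounds falling between control-based bounds plus 3 SD, cut at about 20% in these data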;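 further: 0% = DMSO wells while the 100% control is not disclosed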
MT1-MMP act inh: blockers of MT1-MMP proenzyme processing, primary screen, HT1080 RFP-PRO-GFP cells, GFP/RFP fluorescence; Matrix metalloproteinase-14 (Homo sapiens), P50281; GFP/RFP ratio fluorescence, overnight; percent of plate control window, DMSO zero; GFP/RFP ratio change, % at 20 µM; 360,000 compounds, 0.061% hits; AID 651647, 2012;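 active means GFP/RFP ratio change of at least 30% with cell ATP level not reduced by more than half and red fluorescence within 50% of control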
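Assay system: HT1080 RFP-PRO-GFP cells | Dosing: 20 µM single dose, 1% DMSO | Incubation: Cells overnight before dosing, compound overnight, 37 °C, 5% CO2 | Evaluation: GFP/RFP fluorescence ratio | Control set: DMSO-only wells and HT1080 RFP-L50D-GFP cell wells as references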
Tn6 DDE FP: inhibitors of Tn6 peptide binding to fibrin DD(E), primary screen, biochemical, fluorescence polarization, human fibrin, Tn6 probe; AID 720509, 2013; inhibition, % at 8.3 µM; Fibrin DD(E) TRITC-Tn6 fluorescence polarization displacement; 370,000 compounds, 0.21% hits;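 active means inhibition above a per-campaign cutoff: mean of compounds within control limits plus 3 SD, cut at about 15% in these data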;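 further: 0% = median of all compound wells on the plate and 100% = blocking peptide control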
ADAM10 ctr: ADAM10 inhibitors, counter-screen for ADAM17 exosite inhibitor project, biochemical, FRET, human ADAM10. shares compounds with ADAM17 inh. recombinant ADAM10, EDANS/DABCYL FRET peptide cleavage, 3 h. inhibition, % at 6.95 µM. 2,900 compounds, 47% hits;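 active means mean inhibition over the triplicate runs exceeds the activity threshold set in the earlier primary screen, cut at about 20% in these data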;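 further: 0% = DMSO wells and 100% = marimastat wells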
ADAM17 confirm: ADAM17 inhibitors, hit retest, confirmation, biochemical, QFRET peptide cleavage. recombinant ADAM17, EDANS/DABCYL QFRET peptide cleavage. inhibition, % at 6.95 µM. shares compounds with ADAM17 inh. AID 743257, 2014. 2,900 compounds, 65% hits;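 active means mean inhibition across replicates above the hit cutoff set in the primary screen, cut at about 8.5% in these data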;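 further: 0% = DMSO wells and 100% = marimastat wells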
Numbers without * were called inactive; x = not tested or not shown. An excerpt weighted towards active compounds, which were near 1.6% of everything screened.

SMILES	Tn7 DDE FP	ADAM17 inh	ADAM10 inh	MT1-MMP act inh	Tn6 DDE FP	ADAM10 ctr	ADAM17 confirm
O=C(Cc1ccc(NC(=O)C2CCCN(C(=O)c3ccccc3)C2)cc1)Nc1ccc(C(=O)N2CCOCC2)cc1 (configuration not stated)	-1	10*	2	-1	2	-2	5
COc1ccccc1OCC(=O)NCCc1nc2ccccc2[nH]1	-2	4	0	0	8	x	x
COC(=O)C1=C(C)N(Cc2cccc(C(F)(F)F)c2)C(=NCc2ccc3c(c2)OCO3)NC1c1ccccc1 (configuration not stated)	6	-1	-4	x	-2	x	x
Cc1ccc(S(=O)(=O)N(C)c2ccc(OCC(=O)OCc3cccc(Br)c3)cc2)cc1	-5	9.1*	16	-1	-2	25*	16*
COC(=O)c1ccc(CSc2nc3c(c(=O)n2-c2ccc(C)cc2)SCC3)o1	0	12*	19	3	0	12	6
Nc1[nH]c(C(=O)c2ccc(Br)cc2)c(-c2ccc(Br)cc2)c1C(=O)N1CCCCC1	1	-3	-2	x	5	x	x
Nc1ccn([C@@H]2O[C@H](C(=O)N[C@H](Cc3ccccc3)C(=O)N3CCN(CCO)CC3)[C@@H](O)[C@H]2O)c(=O)n1	-2	-7	-10	x	-7	x	x
CC(C)C[C@H](NC1(C(=O)NCCc2c[nH]c3ccccc23)CCOCC1)C(=O)NCCCc1ccccc1	6	-3	-3	x	-3	x	x
COc1cc(C(c2c(C)[nH][nH]c2=O)c2c(C)[nH][nH]c2=O)ccc1OCc1ccc([N+](=O)[O-])cc1	1	10*	16	13	1	16	13*
OC(COC(c1ccc(Cl)cc1)c1ccc(Cl)cc1)CN1CCN(c2ccccn2)CC1 (configuration not stated)	2	9.1*	15	-1	-5	22*	13*
Cc1cccc(C)c1OCC(O)CN1CCN(c2ccccn2)CC1 (configuration not stated)	3	-3	2	1	-1	x	x
Cc1ccc(CNC(=O)C(=O)NCC2OCCN2S(=O)(=O)c2ccc(Br)cc2)cc1 (configuration not stated)	-3	6	6	1	-1	x	x
CNS(=O)(=O)c1ccc(C(=O)NCC(=O)NCC2COc3ccccc3O2)cc1 (configuration not stated)	3	-1	-6	2	5	x	x
CCOc1c(OC(C)=O)ccc(/C=C/c2ccc3cccc(OC)c3n2)c1[N+](=O)[O-]	-2	9.0*	16	6	0	24*	16*
COc1ccc(Sc2cccc3c2S(=O)(=O)N([C@H](C)c2ccccc2)C[C@@H](COCc2ccccc2)O3)cc1OC	-10	-1	6	x	2	x	x
CC(C)C[C@H](NC1(C(=O)NCCc2c[nH]c3ccccc23)CCC1)C(=O)NCCCc1ccccc1	-8	8.8*	6	x	5	11	6
CC(C)C[C@H]1COc2ccc(Cl)cc2S(=O)(=O)N1C[C@H](NC(=O)OC(C)(C)C)C(C)C	8	3	6	x	2	x	x
COC(=O)[C@]12C[C@H](CC(=O)NCc3cccs3)C(=O)N(Cc3ccccc3)C1=C[C@H](C1CCCC1)O[C@@H]2C	9	-1	0	x	6	x	x
Cc1cc(Nc2cc(C(F)(F)F)cc(C(F)(F)F)c2)cc(=O)n1-c1cc(C(F)(F)F)cc(C(F)(F)F)c1	3	2	-5	x	-3	x	x
O=C(N[C@H]1C/C=C\C[C@@H](CC(=O)N(CCO)Cc2ccccc2)C(=O)N[C@H](Cc2c[nH]c3ccccc23)COC1=O)OCC1c2ccccc2-c2ccccc21	-8	10*	9	10	-5	21*	13*
O=S1(=O)C=CCN1Cc1cn(Cc2ccc(Cl)cc2)nn1	-2	-1	-1	x	-3	x	x
Cc1ccc(CCNC(=O)CCCn2nc(C)c3c(C)n(-c4ccc(C)cc4)nc3c2=O)cc1	-8	11*	11	3	-2	5	6
c1nc(NCc2ccc3c(c2)OCO3)c2cc(-c3ccoc3)ccc2n1	-2	9.9*	-3	-9	-13	-12	3
O=C(COc1ccccc1Br)NCCc1nc2ccccc2[nH]1	-2	8.9*	7	3	-4	12	2
CCc1nc2ccc(C(=O)Nc3cccc(NS(C)(=O)=O)c3)cn2c1N(C)CCCc1ccccc1	2	3	3	1	-7	x	x
SMILES	Tn7 DDE FP	ADAM17 inh	ADAM10 inh	MT1-MMP act inh	Tn6 DDE FP	ADAM10 ctr	ADAM17 confirm
CCOc1ccc(OCC(=O)OCC(=O)Nc2ccccc2C#N)cc1	-2	1	2	-1	-6	x	x
C=CCN=C1NC(c2cccc(Cl)c2)C(C(=O)OC)=C(C)N1Cc1cccc(C(F)(F)F)c1 (configuration not stated)	-11	10.0*	0	x	-7	8	8
O=C1CCCN1c1ccc(S(=O)(=O)N2CCCCC2)cc1[N+](=O)[O-]	-3	-3	-2	-4	1	x	x
O=C(Nc1ccccc1)c1cc(C2CCCCN2S(=O)(=O)c2ccccc2)on1 (configuration not stated)	-7	12*	15	-5	5	13	8
O=C(/C=C/c1ccccc1O)c1ccc(Cl)cc1	-6	10.0*	19	-3	-5	14	9.4*
CC1=C(C(=O)OCc2ccccc2)C(/C=C/c2ccccc2)NC(=S)N1 (configuration not stated)	2	12*	18	-7	-11	30*	15*
COc1ccc2c(C(F)(F)F)cc(=O)oc2c1C	-3	9.8*	13	0	-4	17	8
CC(CC(=O)OCC(=O)NCc1ccc(Cl)cc1)c1ccccc1 (configuration not stated)	-3	11*	0	4	-1	14	10*
COC(=O)C1=C(C)N(Cc2cccc(C(F)(F)F)c2)C(=NCc2ccccc2C(F)(F)F)NC1c1cccc(F)c1 (configuration not stated)	-10	9.6*	15	x	1	21*	18*
